ChEMBL document CHEMBL5252546, “Salutaxel, a Conjugate of Docetaxel and a Muramyl Dipeptide (MDP) Analogue, Acts as Multifunctional Prodrug That Inhibits Tumor Growth and Metastasis” (J Med Chem, 2018)
Values belong to the compound of their own block, whether it stands above or below them. The source made the active and inactive calls. The calls are words filed in the database; no cut-off is given here.

What was measured:
4T1 [1] = experiment: Antitumor activity against mouse 4T1 cells implanted in BALB/c mouse assessed as increase in tumor NOD1 expression level at 5.7 mg/kg,iv administrated once per week for 4 weeks in presence of compound 5b by western blot assay; format: functional, organism-based
Summary of the method: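 Tumour-bearing BALB/c mice (4T1 cells into mammary fat pad) given iv saline vehicle or test agents once weekly for 4 weeks. Tumours excised and probed by western blot for MMP9, MMP2 and NOD1, β-actin as loading control. Bands averaged over five mice per group; representative of two independent experiments.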

[2] = Tmax in mouse plasma implanted with mouse 4T1 cells at 5.7 mg/kg,iv measured upto 72 hrs; format: ADME, organism-based
[3] = MRT in mouse tumor implanted with mouse 4T1 cells at 5.7 mg/kg,iv measured upto 72 hrs; format: ADME, organism-based, Neoplasm
[4] = Toxicity in BALB/c mouse injected with mouse 4T1 cells assessed as body weight loss at 5.7 mg/kg,iv administrated once per week for 4 weeks; format: organism-based; conditions: in vivo, 672 h
4T1 [5] = experiment: Antitumor activity against mouse 4T1 cells implanted in BALB/c mouse assessed as decrease in serum TIMP-1 level at 5.7 mg/kg,iv administrated once per week for 4 weeks by ELISA; format: functional, organism-based
[6] = Toxicity in BALB/c mouse xenografted with mouse 4T1 cells assessed as decrease in body weight at 10 mg/kg,iv administrated once per week for 4 weeks; format: organism-based; conditions: in vivo, 672 h
[7] = Half life in Beagle dog at 2 mg/kg,iv measured upto 24 hrs; format: ADME, organism-based, Canis lupus familiaris; conditions: in vivo
[8] = Cmax in mouse tumor implanted with mouse 4T1 cells at 10 mg/kg,iv measured upto 72 hrs; format: ADME, organism-based, Neoplasm; parameters: time < 72 hrs, dose 10 mg/kg, route iv
Summary of the method: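 BALB/c mice carried 4T1 cells implanted in the mammary fat pad and received a single iv dose of 10 mg/kg. Parent drug and released docetaxel were assayed in plasma and tumor tissue up to 72 h. Parameters came from noncompartmental analysis, n = 6, mean ± SD.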

[9] = Cmax in male rat at 4 mg/kg,iv measured upto 24 hrs; format: ADME, organism-based; parameters: time < 24 hrs, dose 4 mg/kg, route iv; conditions: in vivo
Summary of the method: (§1)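 Rats were given a single iv injection at 2, 4 or 8 mg/kg. Plasma parent drug and released docetaxel were followed over time. Cmax, Tmax, AUC, MRT, t1/2, CL and Vss were reported for males, females and all animals combined.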

[10] = Toxicity in BALB/c mouse xenografted with mouse 4T1 cells assessed as decrease in body weight at 10 mg/kg,iv administrated with doxorubicin combination once per week for 4 weeks; format: organism-based; conditions: in vivo, 672 h
[11] = Tmax in Beagle dog at 4 mg/kg,iv measured upto 24 hrs; format: ADME, organism-based, Canis lupus familiaris; conditions: in vivo
[12] = Cmax in Beagle dog at 4 mg/kg,iv measured upto 24 hrs; format: ADME, organism-based, Canis lupus familiaris; parameters: dose 4 mg/kg, time < 24 hrs, route iv; conditions: in vivo
Summary of the method: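 Beagle dogs were given a single iv infusion at 1, 2 or 4 mg/kg. Plasma parent drug and released docetaxel were followed over time. Cmax, Tmax, AUC, MRT, t1/2, CL and Vss were reported by sex and for all dogs combined.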

[13] = Half life in female rat at 8 mg/kg,iv measured upto 24 hrs; format: ADME, organism-based; conditions: in vivo
[14] = Drug metabolism in dog hepatocytes assessed as docetaxel metabolite formation at 20 uM incubated for 180 mins; format: ADME, cell-based, Canis lupus familiaris, Hepatocyte; conditions: 3 h
4T1 [15] = experiment: Antitumor activity against mouse 4T1 cells implanted in BALB/c mouse assessed as decrease in MMP9 mRNA expression in lung at 20 mg/kg,iv administrated qd for 2 days by qRT-PCR analysis; format: functional, organism-based; conditions: time 2.0 day
Summary of the method: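 Day 19 after 4T1 implantation, mice randomised into five groups; iv vehicle or 20 mg/kg plus ip C12-iE-DAP (50 μg/mouse) and MDP (100 μg/mouse) once daily for 2 days; killed after 48 h; lung mRNA for MMP8, MMP9, PROK2, S100A8, S100A9 and IL-1β by qPCR; mean ± SEM.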

[16] = Stability in monkey plasma assessed as compound remaining at 40 uM incubated for 6 hrs; format: ADME, cell-free, Macaca mulatta; conditions: rhesus monkey
[17] = Tmax in rat at 2 mg/kg,iv measured upto 24 hrs; format: ADME, organism-based; conditions: in vivo
[18] = Drug metabolism in rat plasma assessed as metabolite MDA-205 formation at 4 mg/kg,iv measured after 24 hrs; format: ADME, organism-based; conditions: in vivo
[19] = Prodrug conversion in mouse plasma implanted with mouse 4T1 cells assessed as Tmax of docetaxel at 4 mg/kg,iv measured upto 72 hrs; format: ADME, organism-based; conditions: in vivo
[20] = Tmax in male Beagle dog at 4 mg/kg,iv measured upto 24 hrs; format: ADME, organism-based, Canis lupus familiaris; conditions: in vivo
[21] = AUC (0-infinity) in female Beagle dog at 2 mg/kg,iv measured upto 24 hrs; format: ADME, organism-based, Canis lupus familiaris; parameters: time < 24 hrs, dose 2 mg/kg, route iv; conditions: in vivo
Summary of the method: (§2)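 Single iv dose: rats 2, 4 or 8 mg/kg by intravenous injection; Beagle dogs 1, 2 or 4 mg/kg by intravenous infusion. Plasma concentration–time data were analysed by sex and pooled. Reported parameters: Cmax, Tmax, AUC0−t, AUC0−∞, MRT0−∞, t1/2, CL, Vss, given as mean ± SD.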

[22] = Clearance in rat at 2 mg/kg,iv measured upto 24 hrs; format: ADME, organism-based; conditions: in vivo; summary of the method: as §1
[23] = Clearance in male rat at 2 mg/kg,iv measured upto 24 hrs; format: ADME, organism-based; conditions: in vivo; summary of the method: as §1
[24] = Tmax in Beagle dog at 2 mg/kg,iv measured upto 24 hrs; format: ADME, organism-based, Canis lupus familiaris; conditions: in vivo
[25] = AUC (0-infinity) in Beagle dog at 1 mg/kg,iv measured upto 24 hrs; format: ADME, organism-based, Canis lupus familiaris; parameters: dose 1 mg/kg, time < 24 hrs, route iv; conditions: in vivo; summary of the method: as §2
Cytochrome P450 2C8 = Cytochrome P450 2C8 (Homo sapiens, UniProt P10632); experiment: Inhibition of CYP2C8 in human liver microsomes using probe substrate in presence of NADPH; format: ADME, Microsome
[26] = AUC (0-infinity) in male Beagle dog at 1 mg/kg,iv measured upto 24 hrs; format: ADME, organism-based, Canis lupus familiaris; parameters: dose 1 mg/kg, time < 24 hrs, route iv; conditions: in vivo; summary of the method: as §2
[27] = Prodrug conversion in mouse tumor implanted with mouse 4T1 cells assessed as Tmax of docetaxel at 4 mg/kg,iv measured upto 72 hrs; format: ADME, organism-based, Neoplasm; conditions: in vivo
[28] = Toxicity in Beagle dog assessed as decrease in blood pressure at 1 to 4 mg/kg,iv measured after 1 to 4 hrs; format: organism-based, Canis lupus familiaris; conditions: in vivo, dose lower 1 mg/kg, time lower 1 hrs, dose upper 4 mg/kg, time upper 4 hrs
[29] = Half life in male rat at 4 mg/kg,iv measured upto 24 hrs; format: ADME, organism-based; conditions: in vivo
[30] = Volume of distribution at steady state in rat at 2 mg/kg,iv measured upto 24 hrs; format: ADME, organism-based; conditions: in vivo, read-out: Vdss
4T1 [31] = experiment: Antitumor activity against mouse 4T1 cells implanted in BALB/c mouse assessed as decrease in lung MMP2 expression level at 5 to 20 mg/kg,iv administrated once per week for 4 weeks by western blot assay; format: functional, organism-based; conditions: dose 5-20 mg/kg
Summary of the method: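 4T1 fat-pad model in BALB/c mice, iv once weekly for 4 weeks; MMP9, MMP2 and NOD1 in spleen, lung and tumour by western blot, β-actin loading control; bands averaged over five mice per group, representative of two independent experiments.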

[32] = Volume of distribution at steady state in Beagle dog at 4 mg/kg,iv measured upto 24 hrs; format: ADME, organism-based, Canis lupus familiaris; conditions: in vivo, read-out: Vdss
[33] = Prodrug conversion in mouse plasma implanted with mouse 4T1 cells assessed as AUC (0-t) of docetaxel at 4 mg/kg,iv measured upto 72 hrs; format: ADME, organism-based; parameters: time < 72 hrs, dose 4 mg/kg, route iv; conditions: in vivo
[34] = Half life in mouse plasma implanted with mouse 4T1 cells at 10 mg/kg,iv measured upto 72 hrs; format: ADME, organism-based
[35] = Drug distribution in rat kidney at 4 mg/kg,iv measured by 0.25 hrs; format: ADME, organism-based; conditions: in vivo
Summary of the method: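 Rats received 4 mg/kg iv. Parent drug and released docetaxel were assayed in tissues and plasma from the first sampling at 0.25 h to 24 h. The lower limit of quantitation was 200 ng/g.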

Sequence of Cytochrome P450 2C8 (P10632 whole entry): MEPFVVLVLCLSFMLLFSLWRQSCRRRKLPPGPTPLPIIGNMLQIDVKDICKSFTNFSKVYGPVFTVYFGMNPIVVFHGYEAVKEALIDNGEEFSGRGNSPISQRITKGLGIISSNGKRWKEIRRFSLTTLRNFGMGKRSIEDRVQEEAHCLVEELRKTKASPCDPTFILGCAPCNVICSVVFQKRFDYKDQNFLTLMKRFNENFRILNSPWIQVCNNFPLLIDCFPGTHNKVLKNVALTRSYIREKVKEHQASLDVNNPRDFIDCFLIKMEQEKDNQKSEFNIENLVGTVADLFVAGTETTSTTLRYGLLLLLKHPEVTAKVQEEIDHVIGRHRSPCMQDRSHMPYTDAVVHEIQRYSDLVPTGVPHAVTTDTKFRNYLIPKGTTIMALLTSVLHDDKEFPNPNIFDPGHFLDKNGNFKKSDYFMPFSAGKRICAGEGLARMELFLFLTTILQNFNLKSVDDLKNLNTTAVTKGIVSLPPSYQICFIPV

Tmax [2]: 1.8 min
MRT [3]: 73.3 h
SMILES: CC(=O)O[C@@]12CO[C@@H]1C[C@H](O)[C@@]1(C)C(=O)[C@H](O)C3=C(C)[C@@H](OC(=O)[C@H](O)[C@@H](NC(=O)OC(C)(C)C)c4ccccc4)C[C@@](O)([C@@H](OC(=O)c4ccccc4)[C@H]21)C3(C)C [DOCETAXEL ANHYDROUS]
Activity (4T1 [1]): inactive
Activity [4]: Non-Toxic
Activity (4T1 [5]): Active

SMILES: CC(=O)O[C@@]12CO[C@@H]1C[C@H](O)[C@@]1(C)C(=O)[C@H](O)C3=C(C)[C@@H](OC(=O)[C@H](OC(=O)CCC(=O)NCCCC[C@H](NC(=O)CC[C@@H](NC(=O)[C@H](C)NC(=O)/C=C/c4ccc(F)cc4Cl)C(N)=O)C(=O)O)[C@@H](NC(=O)OC(C)(C)C)c4ccccc4)C[C@@](O)([C@@H](OC(=O)c4ccccc4)[C@H]21)C3(C)C
Activity [6]: Toxic
half-life [7]: 30.5 min
Cmax [8]: 140 nM
Cmax [9]: 37900 ng/mL
Activity [10]: Toxic
Tmax [11]: 30 min
Cmax [12]: 30100 ng/mL
half-life [13]: 15.2 min
Drug metabolism [14]: Metabolite_Detected
Activity (4T1 [15]): Active
Stability [16]: Stable
Tmax [17]: 4.98 min
Drug metabolism [18]: Metabolite_Detected
Tmax [19]: 1.8 min
Tmax [20]: 30 min
AUC(0-inf) [21]: 7020 ng·h/mL
clearance [22]: 6.66 mL/min/kg
clearance [23]: 5.58 mL/min/kg
Tmax [24]: 30 min
AUC(0-inf) [25]: 1640 ng·h/mL
IC50 (Cytochrome P450 2C8): 9.97 µM
AUC(0-inf) [26]: 1630 ng·h/mL
Tmax [27]: 30 min
Activity [28]: Non-Toxic
half-life [29]: 10.7 min
Vd [30]: 0.071 L/kg
Activity (4T1 [31]): inactive
Vd [32]: 0.08 L/kg
AUCt [33]: 8.43 µM·h
half-life [34]: 41.4 min
Drug uptake [35]: Active
